Data reported in ChEMBL document CHEMBL2311431, “Synthesis and biological evaluation of some 5-arylidene-2-(1,3-thiazol-2-ylimino)-1,3-thiazolidin-4-ones as dual anti-inflammatory/antimicrobial agents” (Bioorg Med Chem, 2013).
In brackets after ≈: the same amount, converted by molar mass.

Assays:
Trichoderma viride [1] = test: Antifungal activity against Trichoderma viride IAM 5061 after 72 hrs by serial dilution technique; assay type: functional; details: IAM 5061, 72 h
Outline: (§1)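 Serial dilution in malt broth; compounds from 1 mg/ml stocks in 5% DMSO; 72 h at 28 °C. MIC is the lowest concentration with no visible growth under a binocular microscope. Run in duplicate, repeated three times.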

Aspergillus niger [2] = test: Fungicidal activity against Aspergillus niger ATCC 6275 after 72 hrs by serial subcultivation method; assay type: functional; details: ATCC 6275, 72 h
Pseudomonas aeruginosa [3] = test: Bactericidal activity against Pseudomonas aeruginosa ATCC 27853 after 72 hrs by serial subcultivation method; assay type: functional; details: ATCC 27853, 72 h
Aspergillus niger [4] = test: Antifungal activity against Aspergillus niger ATCC 6275 after 72 hrs by serial dilution technique; assay type: functional; details: ATCC 6275, 72 h; outline: as §1
Bacillus cereus [5] = test: Antibacterial activity against Bacillus cereus clinical isolate after 24 hr by microdilution test; assay type: functional
Outline: (§2)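 Broth microdilution in LB medium, about 1.0×10^4 cfu per well; compounds from 1 mg/ml stocks in 5% DMSO. Incubated 24 h. MIC is the lowest concentration with no visible growth under a binocular microscope. Run in duplicate, repeated three times.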

Staphylococcus aureus [6] = test: Antibacterial activity against Staphylococcus aureus ATCC 6538 after 24 hr by microdilution test; assay type: functional; details: ATCC 6538, 24 h; outline: as §2
Trichoderma viride [7] = test: Fungicidal activity against Trichoderma viride IAM 5061 after 72 hrs by serial subcultivation method; assay type: functional; details: IAM 5061, 72 h
Escherichia coli [8] = test: Antibacterial activity against Escherichia coli ATCC 35210 after 24 hr by microdilution test; assay type: functional; details: ATCC 35210, 24 h; outline: as §2
Penicillium ochrochloron [9] = test: Antifungal activity against Penicillium ochrochloron ATCC 9112 after 72 hrs by serial dilution technique; assay type: functional; details: ATCC 9112, 72 h; outline: as §1
Aspergillus fumigatus [10] = test: Antifungal activity against Aspergillus fumigatus after 72 hrs by serial dilution technique; assay type: functional; outline: as §1
Pseudomonas aeruginosa [11] = test: Antibacterial activity against Pseudomonas aeruginosa ATCC 27853 after 24 hr by microdilution test; assay type: functional; details: ATCC 27853, 24 h; outline: as §2
Bacillus cereus [12] = test: Bactericidal activity against Bacillus cereus clinical isolate after 72 hrs by serial subcultivation method; assay type: functional
Aspergillus flavus [13] = test: Fungicidal activity against Aspergillus flavus ATCC 9643 after 72 hrs by serial subcultivation method; assay type: functional; details: ATCC 9643, 72 h
Penicillium ochrochloron [14] = test: Fungicidal activity against Penicillium ochrochloron ATCC 9112 after 72 hrs by serial subcultivation method; assay type: functional; details: ATCC 9112, 72 h
Talaromyces funiculosus [15] = test: Antifungal activity against Penicillium funiculosum ATCC 36839 after 72 hrs by serial dilution technique; assay type: functional; details: ATCC 36839, 72 h; outline: as §1
Mus musculus [16] = test: Antiinflammatory activity in AKR mouse assessed as inhibition of carrageenan-induced paw edema at 0.01 mmol/kg, ip measured after 3.5 hrs of carrageenan-challenge; assay type: functional
Outline: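 AKR mice of both sexes (pregnant females excluded), 6-10 per group, fasted during the experiment. Edema induced by intradermal 0.05 mL of 2% carrageenin into the right hind paw. Compound given at 0.01 mmol/kg ip, suspended in water with Tween-80, at the same time as carrageenin.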

Listeria monocytogenes [17] = test: Bactericidal activity against Listeria monocytogenes NCTC 7973 after 72 hrs by serial subcultivation method; assay type: functional; details: NCTC 7973, 72 h
Micrococcus flavus [18] = test: Bactericidal activity against Micrococcus flavus ATCC 10240 after 72 hrs by serial subcultivation method; assay type: functional; details: ATCC 10240, 72 h
[19] = biological target: T1, Prostaglandin G/H synthase 1 (Ovis aries) (UniProt P05979); test: Inhibition of ovine COX1 assessed as inhibition of PGF2a production by enzyme immunoassay; design: concentration or dose not given beside the values; details: concentration not given here
T1 sequence (whole entry): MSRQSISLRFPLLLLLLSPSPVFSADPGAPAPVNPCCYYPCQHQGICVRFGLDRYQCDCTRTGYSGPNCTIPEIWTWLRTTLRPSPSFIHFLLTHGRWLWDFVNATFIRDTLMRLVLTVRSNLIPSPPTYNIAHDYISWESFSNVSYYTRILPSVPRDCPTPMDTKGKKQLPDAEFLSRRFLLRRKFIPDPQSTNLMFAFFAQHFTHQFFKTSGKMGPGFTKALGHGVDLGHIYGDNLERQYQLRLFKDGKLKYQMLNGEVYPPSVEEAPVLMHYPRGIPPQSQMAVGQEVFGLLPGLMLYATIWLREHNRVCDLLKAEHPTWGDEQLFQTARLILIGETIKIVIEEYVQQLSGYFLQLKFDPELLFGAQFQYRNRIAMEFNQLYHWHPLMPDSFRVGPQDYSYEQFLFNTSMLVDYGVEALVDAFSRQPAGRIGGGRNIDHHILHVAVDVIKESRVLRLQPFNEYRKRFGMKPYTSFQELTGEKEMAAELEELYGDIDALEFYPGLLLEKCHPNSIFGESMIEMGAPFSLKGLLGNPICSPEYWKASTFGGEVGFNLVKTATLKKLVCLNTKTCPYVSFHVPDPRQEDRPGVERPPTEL
Outline: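 Ovine COX-1 from a commercial screening kit, tested with 0.1 µM arachidonic acid, which is below the saturating level. COX-derived PGH2 is reduced by SnCl2 to PGF2a, quantified by enzyme immunoassay with a broad prostaglandin antibody. At least triplicate.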

Staphylococcus aureus [20] = test: Bactericidal activity against Staphylococcus aureus ATCC 6538 after 72 hrs by serial subcultivation method; assay type: functional; details: ATCC 6538, 72 h
[21] = Inhibition of soybean lipoxygenase assessed as inhibition of sodium linolate conversion to 13-hydroperoxylinoleic acid after 4 mins by spectrophotometry; design: species or system Glycine max; details: read-out: IC50
Aspergillus fumigatus [22] = test: Fungicidal activity against Aspergillus fumigatus after 72 hrs by serial subcultivation method; assay type: functional
Mus musculus [23] = test: Acute toxicity in AKR mouse up to 0.5 mmol/kg, ip; assay type: organism-based; details: in vivo
Listeria monocytogenes [24] = test: Antibacterial activity against Listeria monocytogenes NCTC 7973 after 24 hr by microdilution test; assay type: functional; details: NCTC 7973, 24 h; outline: as §2
Micrococcus flavus [25] = test: Antibacterial activity against Micrococcus flavus ATCC 10240 after 24 hr by microdilution test; assay type: functional; details: ATCC 10240, 24 h; outline: as §2
Escherichia coli [26] = test: Bactericidal activity against Escherichia coli ATCC 35210 after 72 hrs by serial subcultivation method; assay type: functional; details: ATCC 35210, 72 h
Talaromyces funiculosus [27] = test: Fungicidal activity against Penicillium funiculosum ATCC 36839 after 72 hrs by serial subcultivation method; assay type: functional; details: ATCC 36839, 72 h
Aspergillus flavus [28] = test: Antifungal activity against Aspergillus flavus ATCC 9643 after 72 hrs by serial dilution technique; assay type: functional; details: ATCC 9643, 72 h; outline: as §1

Work on `COc1ccc(OC)c(/C=C2\S/C(=N/c3nccs3)NC2=O)c1` yielded an MIC (Trichoderma viride [1]) of 58 µM (≈ 20.2 µg/mL), an MFC (Aspergillus niger [2]) of 290 µM (≈ 101 µg/mL) and an MBC (Pseudomonas aeruginosa [3]) of 406 µM (≈ 141 µg/mL). For the same compound, the MIC (Aspergillus niger [4]) was 232 µM (≈ 80.6 µg/mL), the MIC (Bacillus cereus [5]) was 232 µM (≈ 80.6 µg/mL) and the MIC (Staphylococcus aureus [6]) was 232 µM (≈ 80.6 µg/mL). The MFC (Trichoderma viride [7]) was 348 µM (≈ 121 µg/mL), the MIC (Escherichia coli [8]) was 406 µM (≈ 141 µg/mL) and the MIC (Penicillium ochrochloron [9]) was 58 µM (≈ 20.2 µg/mL). It also gave an MIC (Aspergillus fumigatus [10]) of 233 µM (≈ 80.9 µg/mL), an MIC (Pseudomonas aeruginosa [11]) of 290 µM (≈ 101 µg/mL) and an MBC (Bacillus cereus [12]) of 348 µM (≈ 121 µg/mL). The MFC (Aspergillus flavus [13]) was 348 µM (≈ 121 µg/mL), the MFC (Penicillium ochrochloron [14]) was 116 µM (≈ 40.3 µg/mL) and the MIC (Talaromyces funiculosus [15]) was 7.3 µM (≈ 2.54 µg/mL). The inhibition in vivo at 10 µmol/kg (Mus musculus [16]) was 26%, the MBC (Listeria monocytogenes [17]) was 230 µM (≈ 79.9 µg/mL) and the MBC (Micrococcus flavus [18]) was 290 µM (≈ 101 µg/mL). The inhibition [19] was 85%, the MBC (Staphylococcus aureus [20]) was 348 µM (≈ 121 µg/mL) and the IC50 [21] was 52 µM. For the same compound, the MFC (Aspergillus fumigatus [22]) was 348 µM (≈ 121 µg/mL), the Activity (Mus musculus [23]) was “Non-toxic” and the MIC (Listeria monocytogenes [24]) was 58 µM (≈ 20.2 µg/mL). It also gave an MIC (Micrococcus flavus [25]) of 232 µM (≈ 80.6 µg/mL), an MBC (Escherichia coli [26]) of 464 µM (≈ 161 µg/mL) and an MFC (Talaromyces funiculosus [27]) of 58 µM (≈ 20.2 µg/mL). For the same compound, the MIC (Aspergillus flavus [28]) was 290 µM (≈ 101 µg/mL).
Compound `O=C1N/C(=N\c2nccs2)S/C1=C\c1ccc(Br)cc1` has an MIC (Trichoderma viride [1]) of 13.7 µM (≈ 5.02 µg/mL), an MFC (Aspergillus niger [2]) of 27.3 µM (≈ 10 µg/mL) and an MBC (Pseudomonas aeruginosa [3]) of 54.6 µM (≈ 20 µg/mL). It also gave an MIC (Aspergillus niger [4]) of 13.7 µM (≈ 5.02 µg/mL), an MIC (Bacillus cereus [5]) of 20.5 µM (≈ 7.51 µg/mL) and an MIC (Staphylococcus aureus [6]) of 13.7 µM (≈ 5.02 µg/mL). It also gave an MFC (Trichoderma viride [7]) of 27.3 µM (≈ 10 µg/mL), an MIC (Escherichia coli [8]) of 27.3 µM (≈ 10 µg/mL) and an MIC (Penicillium ochrochloron [9]) of 13.7 µM (≈ 5.02 µg/mL). The MIC (Aspergillus fumigatus [10]) was 13.7 µM (≈ 5.02 µg/mL), the MIC (Pseudomonas aeruginosa [11]) was 27.3 µM (≈ 10 µg/mL) and the MBC (Bacillus cereus [12]) was 54.6 µM (≈ 20 µg/mL). For the same compound, the MFC (Aspergillus flavus [13]) was 27.3 µM (≈ 10 µg/mL), the MFC (Penicillium ochrochloron [14]) was 27.3 µM (≈ 10 µg/mL) and the MIC (Talaromyces funiculosus [15]) was 20.5 µM (≈ 7.51 µg/mL). The inhibition in vivo at 10 µmol/kg (Mus musculus [16]) was 42.2%, the MBC (Listeria monocytogenes [17]) was 54.6 µM (≈ 20 µg/mL) and the MBC (Micrococcus flavus [18]) was 54.6 µM (≈ 20 µg/mL). It also gave an inhibition [19] of 67%, an MBC (Staphylococcus aureus [20]) of 27.3 µM (≈ 10 µg/mL) and an IC50 [21] of 66 µM. The MFC (Aspergillus fumigatus [22]) was 27.3 µM (≈ 10 µg/mL), the Activity (Mus musculus [23]) was “Non-toxic” and the MIC (Listeria monocytogenes [24]) was 27.3 µM (≈ 10 µg/mL). It also gave an MIC (Micrococcus flavus [25]) of 27.3 µM (≈ 10 µg/mL), an MBC (Escherichia coli [26]) of 54.6 µM (≈ 20 µg/mL) and an MFC (Talaromyces funiculosus [27]) of 27.3 µM (≈ 10 µg/mL). It also gave an MIC (Aspergillus flavus [28]) of 13.7 µM (≈ 5.02 µg/mL).
